Results reported in ChEMBL document CHEMBL1275408, “A chemical genomic screen in Saccharomyces cerevisiae reveals a role for diphthamidation of translation elongation factor 2 in inhibition of protein synthesis by sordarin” (2008).
Calls of active or inactive are those of the source. The rule behind the calls is not given here.

What was measured:
Saccharomyces cerevisiae [1] = test: Antifungal activity against Saccharomyces cerevisiae BY4741 harboring YBR141C mutation in unknown gene by spectrophotometry; format: functional
Summary of the method: (§1)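 Haploid MATa BY4741 KanMX4 deletion strains pinned from frozen stocks into YPD + G418 (150 mg/liter), grown 3 days at 28°C to confluence, then pin-replicated into SC liquid with no drug or sordarin derivative GM193663 (2 ng/ml sensitivity; 62.5 ng/ml resistance). 28°C, OD595 read every 24 h for 5 days; growth scored relative to wild type on same plate and to untreated mutant.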

Saccharomyces cerevisiae [2] = test: Antifungal activity against Saccharomyces cerevisiae BY4741 harboring SBE2 YDR351W mutant gene by spectrophotometry; format: functional; summary of the method: as §1
Saccharomyces cerevisiae [3] = test: Antifungal activity against Saccharomyces cerevisiae BY4741 harboring MRPL3 YMR024W mutant gene by spectrophotometry; format: functional; summary of the method: as §1
Saccharomyces cerevisiae [4] = test: Antifungal activity against Saccharomyces cerevisiae BY4741 harboring MRPL11 YDL202W mutant gene by spectrophotometry; format: functional; summary of the method: as §1
Saccharomyces cerevisiae [5] = test: Antifungal activity against Saccharomyces cerevisiae BY4741 harboring FMP35 YIL157C mutant gene by spectrophotometry; format: functional
Summary of the method: (§2)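 Screen of BY4741 KanMX4 deletion strains pre-grown 3 days at 28°C in YPD with G418 (150 mg/liter), then pinned into liquid SC containing GM193663. The sensitivity screen used 2 ng/ml; the resistance screen used 62.5 ng/ml, with validation at 62.5, 125 and 500 ng/ml. OD595 was read every 24 h over 5 days at 28°C. Growth was scored relative to wild type and to drug-free controls. Retests were at least in duplicate.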

Saccharomyces cerevisiae [6] = test: Antifungal activity against Saccharomyces cerevisiae BY4741 harboring AMS1 YGL156W mutant gene by spectrophotometry; format: functional; summary of the method: as §2
Saccharomyces cerevisiae [7] = test: Antifungal activity against Saccharomyces cerevisiae BY4741 harboring deletion mutation in dph1 gene at 300 to 500 ng/ml after 24 hrs by liquid growth assay; format: functional
Saccharomyces cerevisiae [8] = test: Antifungal activity against Saccharomyces cerevisiae BY4741 harboring DPH5 YLR172C mutant gene by spectrophotometry; format: functional; summary of the method: as §2
Saccharomyces cerevisiae [9] = test: Antifungal activity against Saccharomyces cerevisiae BY4741 harboring DSK2 YMR276W mutant gene by spectrophotometry; format: functional; summary of the method: as §2
Saccharomyces cerevisiae [10] = test: Antifungal activity against Saccharomyces cerevisiae BY4741 harboring deletion mutation in dph4 gene at 100 ng/ml by plate assay; format: functional, organism-based
Summary of the method: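 Spot test on solid SC glucose plates with or without 100 ng/ml sordarin. Drops of 10^5 cells plus 10-fold serial dilutions of each dph deletion strain were spotted alongside the parental strain. Plates were incubated at 28°C for 6 days and imaged every 24 h.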

Saccharomyces cerevisiae [11] = test: Antifungal activity against Saccharomyces cerevisiae BY4741 harboring MTF1 YMR228W mutant gene by spectrophotometry; format: functional; summary of the method: as §1
Saccharomyces cerevisiae [12] = test: Antifungal activity against Saccharomyces cerevisiae BY4741 harboring YDL062W mutation in unknown gene by spectrophotometry; format: functional; summary of the method: as §1
Saccharomyces cerevisiae [13] = test: Antifungal activity against Saccharomyces cerevisiae BY4741 harboring BAP2 YBR068C mutant gene by spectrophotometry; format: functional; summary of the method: as §2
Saccharomyces cerevisiae [14] = test: Antifungal activity against Saccharomyces cerevisiae BY4741 harboring deletion mutation in dph3 gene at 300 to 500 ng/ml after 24 hrs by liquid growth assay; format: functional
Saccharomyces cerevisiae [15] = test: Antifungal activity against Saccharomyces cerevisiae BY4741 harboring YMR141C mutation in unknown gene by spectrophotometry; format: functional
Summary of the method: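 Deletion strains from the nonessential haploid MATa BY4741 collection (KanMX4 replacement) were grown in YPD with G418 at 28°C for 3 days, then pinned into liquid SC with or without sordarin derivative GM193663 (2 ng/ml for sensitivity, 62.5 ng/ml for resistance). Cultures were kept at 28°C and read at OD595 every 24 h for 5 days. Growth was scored against wild type on the same plate and against the drug-free control. Hits were retested at least in duplicate.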

Saccharomyces cerevisiae [16] = test: Antifungal activity against Saccharomyces cerevisiae BY4741 harboring PTP3 YER075C mutant gene by spectrophotometry; format: functional; summary of the method: as §1
Saccharomyces cerevisiae [17] = test: Antifungal activity against Saccharomyces cerevisiae BY4741 harboring MIP6 YHR015W mutant gene by spectrophotometry; format: functional; summary of the method: as §2
Saccharomyces cerevisiae [18] = test: Antifungal activity against Saccharomyces cerevisiae BY4741 harboring COX11 YPL132W mutant gene by spectrophotometry; format: functional; summary of the method: as §2
Saccharomyces cerevisiae [19] = test: Antifungal activity against Saccharomyces cerevisiae BY4741 harboring PRR2 YDL214C mutant gene by spectrophotometry; format: functional; summary of the method: as §1
Saccharomyces cerevisiae [20] = test: Antifungal activity against Saccharomyces cerevisiae BY4741 harboring RSM19 YNR037C mutant gene by spectrophotometry; format: functional; summary of the method: as §1
Saccharomyces cerevisiae [21] = test: Antifungal activity against Saccharomyces cerevisiae BY4741 harboring SER1 YOR184W mutant gene by spectrophotometry; format: functional; summary of the method: as §1
Saccharomyces cerevisiae [22] = test: Antifungal activity against Saccharomyces cerevisiae BY4741 harboring DIA4 YHR011W mutant gene by spectrophotometry; format: functional; summary of the method: as §2
Saccharomyces cerevisiae [23] = test: Antifungal activity against Saccharomyces cerevisiae BY4741 harboring MRP20 YDR405W mutant gene by spectrophotometry; format: functional; summary of the method: as §2
Saccharomyces cerevisiae [24] = test: Antifungal activity against Saccharomyces cerevisiae BY4741 harboring SPS1 YDR523C mutant gene assessed as reduction in fungal growth at 2 ng/ml by spectrophotometry; format: functional, organism-based
Summary of the method: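 Deletion strains (BY4741 background) pre-grown 3 days at 28°C in YPD + G418 (150 mg/liter), then pin-replicated into SC liquid containing 2 ng/ml GM193663 or no drug. 28°C, OD595 every 24 h over 5 days; growth scored against wild type on same plate and against drug-free mutant control; hits retested at least in duplicate at 2 ng/ml.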

Saccharomyces cerevisiae [25] = test: Antifungal activity against Saccharomyces cerevisiae BY4741 harboring MGT1 YDL200C mutant gene by spectrophotometry; format: functional; summary of the method: as §2
Saccharomyces cerevisiae [26] = test: Antifungal activity against Saccharomyces cerevisiae BY4741 harboring ATP1 YBL099W mutant gene assessed as reduction in fungal growth at 2 ng/ml by spectrophotometry; format: functional, organism-based
Summary of the method: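 Haploid BY4741 KanMX4 deletion strains pre-grown in YPD with G418 (150 mg/liter) for 3 days at 28°C. They were then pin-replicated into liquid SC with sordarin derivative GM193663 at 2 ng/ml, or without drug. Plates were incubated at 28°C and OD595 read every 24 h for 5 days. Growth was scored against wild type on the same plate and against the drug-free mutant. Hits were retested at least in duplicate.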

Saccharomyces cerevisiae [27] = test: Antifungal activity against Saccharomyces cerevisiae BY4741 harboring DAL7 YIR031C mutant gene by spectrophotometry; format: functional; summary of the method: as §2
Saccharomyces cerevisiae [28] = test: Antifungal activity against Saccharomyces cerevisiae BY4741 harboring RPL1B YGL135W mutant gene by spectrophotometry; format: functional; summary of the method: as §1
Saccharomyces cerevisiae [29] = test: Antifungal activity against Saccharomyces cerevisiae BY4741 harboring RPS18A YDR450W mutant gene by spectrophotometry; format: functional; summary of the method: as §1
Saccharomyces cerevisiae [30] = test: Antifungal activity against Saccharomyces cerevisiae BY4741 harboring ARO3 YDR035W mutant gene by spectrophotometry; format: functional; summary of the method: as §2
Saccharomyces cerevisiae [31] = test: Antifungal activity against Saccharomyces cerevisiae BY4741 harboring YBR255W mutation in unknown gene by spectrophotometry; format: functional; summary of the method: as §1
Saccharomyces cerevisiae [32] = test: Antifungal activity against Saccharomyces cerevisiae BY4741 harboring BUD9 YGR041W mutant gene by spectrophotometry; format: functional; summary of the method: as §2
Saccharomyces cerevisiae [33] = test: Antifungal activity against Saccharomyces cerevisiae BY4741 harboring ADY3 YDL239C mutant gene by spectrophotometry; format: functional; summary of the method: as §2
Saccharomyces cerevisiae [34] = test: Antifungal activity against Saccharomyces cerevisiae BY4741 harboring RAD28 YDR030C mutant gene by spectrophotometry; format: functional; summary of the method: as §1

## CO[C@H]1[C@@H](O)[C@H](O)[C@H](OC[C@@]23C[C@@H]4[C@H](C)CC[C@H]4[C@@]4(C=O)CC2C=C(C(C)C)[C@@]34C(=O)O)O[C@@H]1C [SORDARIN]
Saccharomyces cerevisiae [1]
  MIC: > 0.5 µg/mL
Saccharomyces cerevisiae [2]
  MIC: > 0.5 µg/mL
Saccharomyces cerevisiae [3]
  MIC: > 0.125 µg/mL
Saccharomyces cerevisiae [4]
  MIC: > 0.0625 µg/mL
Saccharomyces cerevisiae [5]
  MIC: > 0.5 µg/mL
Saccharomyces cerevisiae [6]
  MIC: > 0.125 µg/mL
Saccharomyces cerevisiae [7]
  Activity: 50%
Saccharomyces cerevisiae [8]
  MIC: > 0.5 µg/mL
Saccharomyces cerevisiae [9]
  MIC: > 0.5 µg/mL
Saccharomyces cerevisiae [10]
  MIC: inactive
Saccharomyces cerevisiae [11]
  MIC: > 0.125 µg/mL
Saccharomyces cerevisiae [12]
  MIC: > 0.125 µg/mL
Saccharomyces cerevisiae [13]
  MIC: > 0.125 µg/mL
Saccharomyces cerevisiae [14]
  Activity: 50%
Saccharomyces cerevisiae [15]
  MIC: > 0.5 µg/mL
Saccharomyces cerevisiae [16]
  MIC: > 0.125 µg/mL
Saccharomyces cerevisiae [17]
  MIC: > 0.5 µg/mL
Saccharomyces cerevisiae [18]
  MIC: > 0.125 µg/mL
Saccharomyces cerevisiae [19]
  MIC: > 0.5 µg/mL
Saccharomyces cerevisiae [20]
  MIC: > 0.5 µg/mL
Saccharomyces cerevisiae [21]
  MIC: > 0.5 µg/mL
Saccharomyces cerevisiae [22]
  MIC: > 0.0625 µg/mL
Saccharomyces cerevisiae [23]
  MIC: > 0.5 µg/mL
Saccharomyces cerevisiae [24]
  Activity: Active
Saccharomyces cerevisiae [25]
  MIC: > 0.125 µg/mL
Saccharomyces cerevisiae [26]
  Activity: Active
Saccharomyces cerevisiae [27]
  MIC: > 0.125 µg/mL
Saccharomyces cerevisiae [28]
  MIC: > 0.5 µg/mL
Saccharomyces cerevisiae [29]
  MIC: > 0.0625 µg/mL
Saccharomyces cerevisiae [30]
  MIC: > 0.5 µg/mL
Saccharomyces cerevisiae [31]
  MIC: > 0.5 µg/mL
Saccharomyces cerevisiae [32]
  MIC: > 0.125 µg/mL
Saccharomyces cerevisiae [33]
  MIC: > 0.0625 µg/mL
Saccharomyces cerevisiae [34]
  MIC: > 0.5 µg/mL
